# Source: PubChem (Broad Institute)
# Most compounds without a hit are left out; they make up all but 5.9% or so of the library.
# IDH1 mut inh: IDH1 R132H (human) inhibition | inhibition, % at 10 µM | 70,000 tested, 0.18% active | IDH1 R132H reductase, diaphorase/resazurin fluorescence, 60 min | O75874; in the data active = inhibition above about 34%; inconclusive = no clear call, values can overlap the other calls; inactive = below about 11%;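 note: 0% = DMSO and 100% = no enzyme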
# KDM4C inh: blocks human GASC-1 (KDM4C) demethylase activity; GST-KDM4C 2-372, H3K9me3 peptide, LANCE TR-FRET; inhibition, % at 12.5 µM; 96,000 tested, 0.15% active; Q9H3R0;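 active = mean replicate inhibition above about 25%, with at least 55% of replicates also reaching it, limit read from the data, passing the limit was not always enough; inconclusive = only one of those two conditions met; inactive = neither condition met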
# Target sequence (Q9H3R0 2-372 limits assumed): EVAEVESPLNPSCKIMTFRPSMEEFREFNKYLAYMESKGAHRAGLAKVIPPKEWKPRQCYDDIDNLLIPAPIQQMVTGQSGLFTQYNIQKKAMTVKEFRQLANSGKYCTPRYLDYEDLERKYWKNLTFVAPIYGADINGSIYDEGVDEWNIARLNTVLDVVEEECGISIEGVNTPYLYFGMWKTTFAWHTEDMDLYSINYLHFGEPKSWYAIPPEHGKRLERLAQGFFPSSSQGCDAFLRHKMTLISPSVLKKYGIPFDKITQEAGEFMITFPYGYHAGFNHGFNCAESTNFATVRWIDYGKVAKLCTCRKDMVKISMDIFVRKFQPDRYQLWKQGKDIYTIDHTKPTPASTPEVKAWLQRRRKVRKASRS
#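 System: N-terminal GST-fused human GASC-1 (KDM4C) fragment, residues 2-372; amount: enzyme final amount 10 nM; incubation: reaction 30 min RT, detection step 1 h RT; medium: HEPES buffer, pH 7.5, plus ascorbate; technique: LANCE TR-FRET, Eu antibody, ULight-streptavidin, EDTA, ex 340 nm, em 618/671 nm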
# Pf Dd2 growth: P. falciparum Dd2 growth inhibition | SYBR Green, 72 h; stronger effect = lower value | activity change, % at 10 µM | 94,000 tested, 2.3% active | AID 1159554; in the data active = activity change below about -80%; inconclusive = no clear call, values can overlap the other calls
# T cruzi growth-1: blocks T. cruzi growth in NIH3T3 culture | T. cruzi beta-gal in NIH3T3, GalScreen luminescence, 90 h | inhibition, % at 8.34 µM | 77,000 tested, 5.9% active | AID 624255;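 active = mean inhibition above about 93%, with at least 55% of replicates each passing it, limit read from the data, passing the limit was not always enough; inconclusive = only one of those two conditions holds; inactive = neither condition holds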
# T cruzi growth-2: inhibitors of T. cruzi proliferation. T. cruzi beta-gal in NIH3T3, GalScreen luminescence, 90 h. AID 651739. shares compounds with T cruzi growth-1. 5,600 tested, 72% active. inhibition, % at 8.35 µM;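 active = mean replicate inhibition above about 95% and at least 55% of replicates individually reaching it, limit read from the data; inconclusive = only one of the two criteria is met; inactive = neither criterion is met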
# T cruzi growth-3: Trypanosoma cruzi proliferation inhibition; T. cruzi beta-gal in NIH3T3, GalScreen luminescence, 90 h; shares compounds with T cruzi growth-1; 5,600 tested, 21% active; inhibition, % at 2.09 µM;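 active = mean inhibition above about 95%, with at least 55% of replicates also reaching it, limit read from the data; inconclusive = meets just one of the two conditions; inactive = meets neither condition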;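 note: plate controls were neutral control median for no effect and positive control median for full effect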
# NIH3T3 tox: NIH/3T3 (mouse) viability loss | NIH/3T3 viability, CellTiter-Glo ATP luminescence, 90 h | AID 651742 | shares compounds with T cruzi growth-1 | cytotoxicity (signal decrease), % at 8.35 µM | 5,600 tested, 14% active;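 active = mean signal decrease across replicates above about 35% based on untreated-well scatter, with enough replicates individually passing, limit read from the data; inconclusive = no rule stated though some were filed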;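 note: 0% = median of neutral control wells and 100% = median of positive control wells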
# 3T3 cytotox 2: NIH/3T3 (mouse) viability loss; shares compounds with T cruzi growth-1; NIH/3T3 viability, CellTiter-Glo ATP luminescence, 90 h; inhibition, % at 24.9 µM; 5,600 tested, 56% active; AID 651744;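 active = mean loss of cell viability signal at or above a set limit, and enough replicates individually reaching it; inconclusive = meets only the mean limit or only the replicate share; inactive = meets neither condition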;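 note: 0% = median of neutral control wells and 100% = median of positive control wells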
# Active calls of the source: *; ? = inconclusive; . = no result shown; ! = a repeat was not active.
SMILES,IDH1 mut inh,KDM4C inh,Pf Dd2 growth,T cruzi growth-1,T cruzi growth-2,T cruzi growth-3,NIH3T3 tox,3T3 cytotox 2
CCCNC(=O)[C@@H]1[C@@H](CO)[C@@H]2Cn3c(ccc(C4=CCCC4)c3=O)[C@H]1N2,.,4,3,100*,-4,-19,-2,-7
NC(=O)CCCc1c[nH]c2ccccc12,0,.,.,.,.,.,.,.
CCCNC(=O)C[C@H]1C[C@H]2c3cc(NC(=O)CN(C)C)ccc3O[C@H]2[C@@H](CO)O1,-1,0,28,101*,7,-3,-5,3
C[C@H](CO)N1C[C@H](C)[C@H](CN(C)S(=O)(=O)c2cccs2)Oc2ncc(-c3cc4ccccc4o3)cc2C1=O,-2,-8,-75,123*,110*,75,35*,15
C[C@@H]1CCCCO[C@@H](CN(C)Cc2ccc(C(=O)Nc3ccccc3N)cc2)[C@@H](C)CN([C@H](C)CO)C(=O)c2cc(NS(=O)(=O)c3ccc(F)cc3)ccc2O1,0,0,-77,.,.,.,.,.
COCC(=O)N1[C@@H](C#N)[C@@H](c2ccc(C#CCC3CCCC3)cc2)[C@@H]1CO,.,-1,-21,?,99*,90,17,103*
O=C(Nc1cc(F)ccc1F)N1CCCCN2[C@@H](CO)[C@H](c3ccc(-c4cccnc4)cc3)[C@@H]2C1,.,1,-12,?,97*,34,0,14
COCC#Cc1ccc2c(c1)O[C@H](CN(C)S(=O)(=O)c1cccc(F)c1)[C@H](C)CN([C@@H](C)CO)S2(=O)=O,0,-2,-69,42,.,.,.,.
O=C(CSc1ncn(-c2ccccc2)n1)Nc1ccccc1Br,0,.,.,.,.,.,.,.
O=C(Cc1ccccc1)N1CC[C@H]2[C@H](CO)Nc3ccc(-c4ccccc4)cc3[C@H]21,.,0,12,?,105*,69,-9,-20
C[C@@H]1CN([C@@H](C)CO)C(=O)Cc2cc(N(C)C)ccc2O[C@H]1CN(C)Cc1ccc(C(=O)Nc2ccccc2N)cc1,0,0,-59,96*,106*,?,41*,82*
O=C(Nc1ccc(Cl)cc1)N[C@H]1CC[C@@H](CCNC(=O)c2ccccc2F)O[C@H]1CO,-1,.,-3,36,.,.,.,.
O=C(C[C@@H]1CC[C@@H]2[C@H](COC[C@H](O)CN2C(=O)c2ccncc2)O1)NC1CCC1,.,-2,-16,108*,-16,-86,2,-15
OC[C@H]1[C@@H](c2ccc(-c3ccccc3)cc2)[C@@H]2CN(CCC(F)(F)F)CCCCN12,.,0,-66,65,.,.,.,.
C[C@@H]1CN([C@@H](C)CO)S(=O)(=O)c2ccc(-c3cccc(C#N)c3)cc2O[C@@H]1CN(C)C(=O)Nc1ccccc1F,.,0,-33,110*,97*,88,48*,68*
COc1ccccc1C#Cc1ccc([C@@H]2[C@@H](C#N)N(C(=O)C3CCC3)[C@@H]2CO)cc1,.,-2,-11,80,.,.,.,.
O=C(CCCN1C(=O)c2ccccc2C1=O)Nc1ccc(Cl)cc1C(F)(F)F,1,.,.,.,.,.,.,.
COc1ccc(S(=O)(=O)N(C)C[C@@H]2Oc3ncc(C#Cc4ccc(C(F)(F)F)cc4)cc3C(=O)N([C@H](C)CO)C[C@@H]2C)cc1,0,-6,-74,16,.,.,.,.
C[C@@H]1CN([C@@H](C)CO)C(=O)c2cc(C3=CCCC3)cnc2O[C@@H]1CN(C)C(=O)Nc1ccc(C(F)(F)F)cc1,0,-2,-30,?,108*,88,?,104*
Cn1cc(C(c2ccc([N+](=O)[O-])o2)c2cn(C)c3ccccc23)c2ccccc21,0,.,.,.,.,.,.,.
C[C@H](CO)N1C[C@H](C)[C@H](CN(C)Cc2ccc(C(=O)Nc3ccccc3N)cc2)Oc2c(NC(=O)C3CC3)cccc2C1=O,.,0,-16,98*,106*,94,1,43*
Cc1ccc(S(=O)(=O)N(C)C[C@H]2OCCCC[C@@H](C)Oc3ccc(NS(=O)(=O)c4ccc(Cl)cc4)cc3C(=O)N([C@@H](C)CO)C[C@H]2C)cc1,-1,-3,-49,?,103*,116*,-34,-16
COC(=O)C1=CO[C@@H](OC2OC(O)C(O)C(O)C2CO)[C@H]2[C@@H]1C=CC21C=C([C@H](C)OC(=O)/C=C/c2ccc(OC3OC(CO)C(O)C(O)C3O)cc2)C(=O)O1 (stereo partly specified),0,.,.,.,.,.,.,.
CCc1cc(Br)cc(C)c1NC(=O)CSc1nnc(-c2ccncc2)n1-c1ccccc1,0,.,.,.,.,.,.,.
CCCC#Cc1ccc([C@H]2[C@@H](C#N)N(C(=O)CN3CCOCC3)[C@@H]2CO)cc1,.,1,9,105*,98*,52,-12,4
SMILES,IDH1 mut inh,KDM4C inh,Pf Dd2 growth,T cruzi growth-1,T cruzi growth-2,T cruzi growth-3,NIH3T3 tox,3T3 cytotox 2
COc1cccc(S(=O)(=O)Nc2ccc3c(c2)[C@@H]2C[C@@H](CC(=O)NCc4ccc(Cl)cc4)O[C@@H](CO)[C@@H]2O3)c1,0,3,-40,78,.,.,.,.
CC=Cc1ccc2n(c1=O)C[C@H]1[C@H](CO)[C@@H](C(=O)Nc3ccc(-c4ccccc4)cc3)N(CCC)[C@@H]21 (mixture of isomers),.,-1,-29,112*,92,85,24,104*
C[C@H](CO)N1C[C@H](C)[C@@H](CN(C)C(=O)c2cccc(F)c2)Oc2cc(C#CC3CCCC3)ccc2S1(=O)=O,0,0,-71,122*,102*,113*,13,105*
COC(=O)CCCCCCC(=O)N/N=C/c1ccc(-n2ccnc2)cc1,3,.,.,.,.,.,.,.
O=C(c1ccc(F)cc1)N1CC(=O)N2[C@H](CO)[C@@H](c3ccc(C#Cc4ccc(F)cc4)cc3)[C@H]2C1,.,-1,-29,.,.,.,.,.
CC(=O)N1CCCCN2[C@H](C1)[C@H](c1ccc(-c3ccc(C)cc3)cc1)[C@@H]2CO,.,0,10,100*,106*,41,15,29*
COc1ccccc1C#Cc1ccc([C@H]2[C@H]3CN(CCC(F)(F)F)CCCCN3[C@H]2CO)cc1,.,-2,-36,43,.,.,.,.
